ChEMBL document CHEMBL2331225, “Structure-based design, synthesis and evaluation of novel anthra[1,2-d]imidazole-6,11-dione derivatives as telomerase inhibitors and potential for cancer polypharmacology” (Eur J Med Chem, 2013)
Active and inactive are the calls of the source. No cut-off for these calls is given here.

Tests used:
PC-3 = test: Growth inhibition of human PC3 cells after 48 hrs by SRB assay; assay type: functional, cell-based; settings: PC-3, 48 h
How it was run: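 PC-3 cells were seeded in medium with 5% FBS; after 24 h a plate was fixed with 10% TCA as T₀. Vehicle (0.1% DMSO) or compound was given for 48 h, then cells were TCA-fixed, stained with 0.4% SRB in 1% acetic acid, solubilized in 10 mM Trizma base and read at 515 nm. IC₅₀ is the concentration halving the protein increase seen in controls.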

[1] = biological target: T1, Telomerase reverse transcriptase (Homo sapiens, UniProt O14746); test: Inhibition of TERT transcriptional activity in human H1299 cells assessed SEAP activity at 100 uM incubated for 24 hrs by SEAP assay; assay type: cell-based; set-up: scale not given: the % may be the effect or the level left
How it was run: (§1)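 H1299 stable clones carry the hTERT promoter (−3338 to +1 bp) upstream of SEAP, introduced by electroporation and selected with G418. About 2 × 10³ cells per well were grown 24 h at 37 °C, given fresh medium, then drug for 24 h. Collected media were heated at 65 °C for 10 min, mixed with equal SEAP buffer (2 M diethanolamine, 1 mM MgCl₂, 20 mM L-homoarginine) and p-nitrophenyl phosphate at 12 mM final.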

[2] = biological target: T1, Telomerase reverse transcriptase; test: Inhibition of TERT transcriptional activity in human H1299 cells assessed SEAP activity at 10 uM incubated for 24 hrs by SEAP assay; assay type: cell-based; set-up: scale not given: the % may be the effect or the level left; how it was run: as §1
[3] = biological target: T1, Telomerase reverse transcriptase; test: Inhibition of TERT transcriptional activity in human H1299 cells assessed SEAP activity at 1 uM incubated for 24 hrs by SEAP assay; assay type: cell-based; set-up: scale not given: the % may be the effect or the level left; how it was run: as §1
[4] = Cytotoxicity against human H1299 cells assessed as cell viability at 100 uM after 48 hrs by MTT assay; assay type: functional; settings: NCI-H1299, 48 h, read-out: Activity
How it was run: (§2)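 H1299 cells at about 2 × 10³ per well were grown 24 h at 37 °C in 5% CO₂. Compounds were dissolved in DMSO just before use and diluted into complete medium. After 48 h exposure, MTT was added for 4 h at 37 °C, then lysis buffer (20% SDS, 50% DMF) for 16 h at 37 °C. Absorbance was read at 550 nm.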

[5] = Cytotoxicity against human H1299 cells assessed as cell viability at 10 uM after 48 hrs by MTT assay; assay type: functional; settings: NCI-H1299, 48 h, read-out: Activity; how it was run: as §2
[6] = Cytotoxicity against human H1299 cells assessed as cell viability at 1 uM after 48 hrs by MTT assay; assay type: functional; settings: NCI-H1299, 48 h, read-out: Activity; how it was run: as §2
[7] = biological target: T1, Telomerase reverse transcriptase; test: Inhibition of TERT activity in human H1299 cells homogenates incubated for 5 mins at 100 uM by TRAP assay; assay type: cell-free
How it was run: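 Telomerase-active extracts were prepared from H1299 cells, and lysate protein was measured against BSA standards. Compounds were tested in the TRAP assay, with RNase A-treated extracts as negative controls.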

T1 sequence (O14746 whole entry): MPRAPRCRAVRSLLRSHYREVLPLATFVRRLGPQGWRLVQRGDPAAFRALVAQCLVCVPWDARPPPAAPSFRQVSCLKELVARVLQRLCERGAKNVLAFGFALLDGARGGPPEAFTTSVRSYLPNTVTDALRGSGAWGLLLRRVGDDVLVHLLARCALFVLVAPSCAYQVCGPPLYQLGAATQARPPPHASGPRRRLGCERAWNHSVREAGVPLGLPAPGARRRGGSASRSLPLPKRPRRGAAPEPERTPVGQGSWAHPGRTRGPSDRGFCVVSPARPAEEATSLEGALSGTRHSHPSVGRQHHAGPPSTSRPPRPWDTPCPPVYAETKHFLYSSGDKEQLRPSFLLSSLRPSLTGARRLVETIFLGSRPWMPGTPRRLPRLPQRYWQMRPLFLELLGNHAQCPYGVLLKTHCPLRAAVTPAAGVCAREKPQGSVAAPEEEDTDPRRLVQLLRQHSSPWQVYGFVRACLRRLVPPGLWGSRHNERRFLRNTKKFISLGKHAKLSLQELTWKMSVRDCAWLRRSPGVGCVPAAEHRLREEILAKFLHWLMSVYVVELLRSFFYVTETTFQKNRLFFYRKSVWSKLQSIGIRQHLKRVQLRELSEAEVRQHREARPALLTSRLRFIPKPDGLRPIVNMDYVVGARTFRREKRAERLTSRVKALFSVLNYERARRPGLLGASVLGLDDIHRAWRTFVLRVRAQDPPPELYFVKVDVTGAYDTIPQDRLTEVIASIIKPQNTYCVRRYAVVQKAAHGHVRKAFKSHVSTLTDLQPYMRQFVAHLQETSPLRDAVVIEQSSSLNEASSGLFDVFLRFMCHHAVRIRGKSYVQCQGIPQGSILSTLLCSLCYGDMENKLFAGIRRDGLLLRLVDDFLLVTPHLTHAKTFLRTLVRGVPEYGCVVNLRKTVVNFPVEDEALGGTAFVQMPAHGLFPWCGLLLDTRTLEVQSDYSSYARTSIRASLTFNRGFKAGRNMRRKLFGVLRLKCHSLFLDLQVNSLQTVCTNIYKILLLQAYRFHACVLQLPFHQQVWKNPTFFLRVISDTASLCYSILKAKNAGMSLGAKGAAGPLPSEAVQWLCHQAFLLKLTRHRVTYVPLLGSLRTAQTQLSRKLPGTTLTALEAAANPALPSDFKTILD

Compound | IC50 (PC-3) [µM] | Activity [1] [%] | Activity [2] [%] | Activity [3] [%] | viability at 100 µM [4] [%] | viability at 10 µM [5] [%] | viability at 1 µM [6] [%] | TERT inhibition (active/not active) [7]
O=C1c2ccccc2C(=O)c2c1ccc1nc(CN3CCN(c4ccccc4F)CC3)[nH]c21 | 16.7 | 0 | 78 | 103 | 15 | 77 | 88 | inactive
O=C1c2ccccc2C(=O)c2c1ccc1nc(CCN3CCN(c4ccccc4)CC3)[nH]c21 | > 30 | 37 | 93 | 103 | 65 | 96 | 94 | inactive
CN(Cc1nc2ccc3c(c2[nH]1)C(=O)c1ccccc1C3=O)CC1OCCO1 | 21 | 7 | 69 | 90 | 28 | 90 | 104 | inactive
O=C1c2ccccc2C(=O)c2c1ccc1nc(CNCc3cccc(C(F)(F)F)c3)[nH]c21 | > 30 | 4 | 89 | 87 | 32 | 110 | 114 | inactive
COc1cccc(N2CCN(Cc3nc4ccc5c(c4[nH]3)C(=O)c3ccccc3C5=O)CC2)c1 | 15.3 | 3 | 30 | 105 | 24 | 58 | 81 | inactive
O=C1c2ccccc2C(=O)c2c1ccc1nc(CNCc3ccccc3C(F)(F)F)[nH]c21 | > 30 | 0 | 81 | 87 | 6 | 96 | 99 | inactive
O=C1c2ccccc2C(=O)c2c1ccc1nc(CN(Cc3ccccn3)Cc3ccccn3)[nH]c21 | 6.4 | 0 | 0 | 86 | 0 | 13 | 101 | inactive
CC1CCN(Cc2nc3ccc4c(c3[nH]2)C(=O)c2ccccc2C4=O)CC1 | > 30 | 26 | 97 | 102 | 32 | 110 | 114 | inactive
O=C1c2ccccc2C(=O)c2c1ccc1nc(CCN3CCN(c4ccccn4)CC3)[nH]c21 | > 30 | 1 | 63 | 88 | 57 | 93 | 98 | inactive
CCN(C)Cc1nc2ccc3c(c2[nH]1)C(=O)c1ccccc1C3=O | 7.5 | 0 | 39 | 97 | 0 | 65 | 99 | inactive
O=C1c2ccccc2C(=O)c2c1ccc1nc(CCCl)[nH]c21 | 5.2 | 8 | 83 | 95 | 40 | 86 | 91 | inactive
C=CCN1CCN(Cc2nc3ccc4c(c3[nH]2)C(=O)c2ccccc2C4=O)CC1 | 12.8 | 0 | 17 | 87 | 0 | 45 | 86 | inactive
O=C1c2ccccc2C(=O)c2c1ccc1nc(CN3CCN(Cc4ccccc4)CC3)[nH]c21 | > 30 | 0 | 11 | 98 | 13 | 51 | 93 | inactive
CCCN(C)Cc1nc2ccc3c(c2[nH]1)C(=O)c1ccccc1C3=O | 17.1 | 0 | 34 | 96 | 0 | 80 | 93 | inactive
O=C1c2ccccc2C(=O)c2c1ccc1nc(CN3CCSC3)[nH]c21 | 12.1 | 12 | 86 | 106 | 5 | 76 | 89 | inactive
O=C1c2ccccc2C(=O)c2c1ccc1nc(CN3CCSCC3)[nH]c21 | 6.7 | 5 | 77 | 115 | 1 | 77 | 92 | inactive
CC(C)N(C)Cc1nc2ccc3c(c2[nH]1)C(=O)c1ccccc1C3=O | 6.7 | 0 | 1 | 77 | 0 | 23 | 96 | inactive
O=C1c2ccccc2C(=O)c2c1ccc1nc(CN3CCC4(CC3)OCCO4)[nH]c21 | 21.6 | 14 | 96 | 97 | 15 | 79 | 103 | inactive
O=C(CCCl)Nc1ccc2c(c1NC(=O)CCCl)C(=O)c1ccccc1C2=O | > 30 | 0 | 13 | 87 | 6 | 34 | 94 | inactive
O=C1c2ccccc2C(=O)c2c1ccc1nc(CN3CCN(c4ncccn4)CC3)[nH]c21 | 27.9 | 19 | 92 | 111 | 28 | 74 | 85 | inactive
Nc1ccc2c(c1N)C(=O)c1ccccc1C2=O | – | 18 | – | 99 | 39 | 95 | 105 | inactive
COc1cccc(CN(C)Cc2nc3ccc4c(c3[nH]2)C(=O)c2ccccc2C4=O)c1 | 18.7 | 0 | 78 | 105 | 9 | 98 | 97 | inactive
N#Cc1ccccc1N1CCN(Cc2nc3ccc4c(c3[nH]2)C(=O)c2ccccc2C4=O)CC1 | 29 | 6 | 57 | 106 | 22 | 62 | 78 | inactive
O=C1c2ccccc2C(=O)c2c1ccc1nc(CCl)[nH]c21 | 5.1 | 3 | 0 | 69 | 0 | 0 | 82 | inactive
CN(Cc1nc2ccc3c(c2[nH]1)C(=O)c1ccccc1C3=O)Cc1c2ccccc2cc2ccccc12 | > 30 | 12 | 77 | 102 | 42 | 84 | 98 | inactive
CN(C)Cc1nc2ccc3c(c2[nH]1)C(=O)c1ccccc1C3=O | 8.8 | 0 | 45 | 84 | 0 | 64 | 99 | inactive
O=C1c2ccccc2C(=O)c2c1ccc1nc(CN3CCCCCC3)[nH]c21 | 10.5 | 4 | 66 | 107 | 0 | 85 | 104 | inactive
O=C1c2ccccc2C(=O)c2c1ccc1nc(CN3CCOCC3)[nH]c21 | 12.4 | 26 | 97 | 102 | 13 | 71 | 90 | inactive
